From ChEMBL document CHEMBL1137078, “Carbamoylphosphonates, a new class of in vivo active matrix metalloproteinase inhibitors. 1. Alkyl- and cycloalkylcarbamoylphosphonic acids” (J Med Chem, 2004)
Active and inactive are the calls of the source. No cut-off for these calls is given here.

Tests used:
Stromelysin-1 = Stromelysin-1 (Homo sapiens, UniProt P08254); assay: In vitro inhibitory activity against recombinant matrix metalloprotease-3 was determined
Outline: (§1)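 Commercial recombinant MMP-1, -2, -3, -8 or -9 at four levels (1-50 ng) incubated 3 h with their respective substrates. Compounds at four to six concentrations (0.1-100 µM). Colorimetric change read on an ELISA reader. IC50 calculated from the kinetic data.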

Interstitial collagenase = target: T1, Interstitial collagenase (Homo sapiens, UniProt P03956); assay: In vitro inhibitory activity against recombinant matrix metalloprotease-1 was determined; outline: as §1
T1 sequence (P03956 whole entry): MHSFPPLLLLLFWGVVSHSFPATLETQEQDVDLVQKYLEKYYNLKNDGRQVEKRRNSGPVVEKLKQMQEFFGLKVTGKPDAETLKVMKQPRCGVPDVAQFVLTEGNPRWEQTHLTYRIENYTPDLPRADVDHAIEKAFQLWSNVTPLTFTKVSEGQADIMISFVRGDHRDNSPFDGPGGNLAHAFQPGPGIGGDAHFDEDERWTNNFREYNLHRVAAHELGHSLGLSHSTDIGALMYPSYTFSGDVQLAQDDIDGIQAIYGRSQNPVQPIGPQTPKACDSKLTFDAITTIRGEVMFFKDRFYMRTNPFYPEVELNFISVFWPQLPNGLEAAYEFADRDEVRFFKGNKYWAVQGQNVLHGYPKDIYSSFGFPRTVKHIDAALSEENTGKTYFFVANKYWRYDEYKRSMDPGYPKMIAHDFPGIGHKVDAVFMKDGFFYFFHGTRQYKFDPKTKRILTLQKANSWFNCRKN

[1] = target: 72 kDa type IV collagenase (Homo sapiens, UniProt P08253); assay: In vitro inhibitory activity against recombinant matrix metalloprotease-2 was determined; outline: as §1
Sequence of 72 kDa type IV collagenase (P08253 whole entry): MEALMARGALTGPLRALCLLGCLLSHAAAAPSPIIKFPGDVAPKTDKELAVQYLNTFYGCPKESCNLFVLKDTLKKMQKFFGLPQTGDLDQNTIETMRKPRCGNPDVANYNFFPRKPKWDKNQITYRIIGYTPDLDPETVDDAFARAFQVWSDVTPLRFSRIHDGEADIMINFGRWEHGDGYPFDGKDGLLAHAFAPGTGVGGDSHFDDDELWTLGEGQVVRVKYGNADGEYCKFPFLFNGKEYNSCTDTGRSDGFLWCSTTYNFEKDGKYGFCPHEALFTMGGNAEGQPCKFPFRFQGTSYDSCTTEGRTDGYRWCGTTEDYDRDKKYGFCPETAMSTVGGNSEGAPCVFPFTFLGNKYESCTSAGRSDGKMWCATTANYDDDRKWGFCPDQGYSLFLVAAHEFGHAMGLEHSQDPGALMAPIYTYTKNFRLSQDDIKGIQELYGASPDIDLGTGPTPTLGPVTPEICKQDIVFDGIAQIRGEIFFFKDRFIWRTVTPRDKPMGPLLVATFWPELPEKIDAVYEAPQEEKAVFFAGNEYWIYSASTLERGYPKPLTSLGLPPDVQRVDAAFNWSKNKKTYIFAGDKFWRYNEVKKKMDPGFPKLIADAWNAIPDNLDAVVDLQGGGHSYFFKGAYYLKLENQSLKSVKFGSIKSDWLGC

Neutrophil collagenase = Neutrophil collagenase (Homo sapiens, UniProt P22894); assay: In vitro inhibitory activity against recombinant matrix metalloprotease-8 was determined; outline: as §1
Sequence of Neutrophil collagenase (P22894 whole entry): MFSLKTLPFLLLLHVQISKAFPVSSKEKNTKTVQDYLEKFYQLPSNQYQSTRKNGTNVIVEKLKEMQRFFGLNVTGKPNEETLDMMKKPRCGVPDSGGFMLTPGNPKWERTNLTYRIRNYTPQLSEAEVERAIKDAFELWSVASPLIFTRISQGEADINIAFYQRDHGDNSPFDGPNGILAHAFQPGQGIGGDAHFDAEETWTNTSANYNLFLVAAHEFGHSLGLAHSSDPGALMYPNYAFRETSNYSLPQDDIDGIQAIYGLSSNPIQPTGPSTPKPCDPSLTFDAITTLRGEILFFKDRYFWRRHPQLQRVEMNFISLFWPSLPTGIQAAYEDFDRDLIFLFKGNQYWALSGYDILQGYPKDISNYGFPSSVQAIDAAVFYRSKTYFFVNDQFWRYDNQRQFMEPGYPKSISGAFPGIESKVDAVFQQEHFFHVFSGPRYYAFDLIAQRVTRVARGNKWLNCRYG

NIH3T3 = assay: In vitro inhibition of invasion of NIH 3T3 cells across the reconstituted basement membrane by the compound at 50 uM concentration in Boyden chamber chemoinvasion assay; Inactive; assay type: functional, cell-based; details: Mus musculus
[2] = target: Matrix metalloproteinase-9 (Homo sapiens, UniProt P14780); assay: In vitro inhibitory activity against recombinant matrix metalloprotease-9 was determined; outline: as §1
Sequence of Matrix metalloproteinase-9 (P14780 whole entry): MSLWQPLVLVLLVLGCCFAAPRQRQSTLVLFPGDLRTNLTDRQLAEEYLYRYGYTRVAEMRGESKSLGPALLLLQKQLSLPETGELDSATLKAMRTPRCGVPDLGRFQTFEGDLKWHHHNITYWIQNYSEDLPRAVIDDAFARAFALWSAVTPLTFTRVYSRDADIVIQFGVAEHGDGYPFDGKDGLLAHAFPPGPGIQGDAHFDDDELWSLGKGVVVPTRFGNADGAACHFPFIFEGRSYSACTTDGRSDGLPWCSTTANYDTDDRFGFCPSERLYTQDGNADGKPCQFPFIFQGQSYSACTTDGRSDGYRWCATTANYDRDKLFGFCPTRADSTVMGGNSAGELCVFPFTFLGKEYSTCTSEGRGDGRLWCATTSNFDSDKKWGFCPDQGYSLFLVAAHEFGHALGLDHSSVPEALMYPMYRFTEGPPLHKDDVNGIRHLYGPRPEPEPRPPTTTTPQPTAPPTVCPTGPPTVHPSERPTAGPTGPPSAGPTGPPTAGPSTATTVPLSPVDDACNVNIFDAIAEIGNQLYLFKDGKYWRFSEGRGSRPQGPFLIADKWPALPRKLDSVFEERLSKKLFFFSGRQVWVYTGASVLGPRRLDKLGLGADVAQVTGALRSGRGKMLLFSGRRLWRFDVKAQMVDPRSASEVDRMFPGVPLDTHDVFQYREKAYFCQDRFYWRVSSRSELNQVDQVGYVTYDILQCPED

Homo sapiens = species: Homo sapiens; assay: In vitro inhibition of endothelial capillary tube formation by the compound at 50 uM concentration; assay type: functional
Outline: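 Endothelial cells plated on a thin Matrigel layer with angiogenic factor (bFGF/VEGF), incubated 4-6 h to form tubelike structures. Compounds added at 5 concentrations (100, 50, 25, 10, 5 µM). Tube formation quantified by image analysis. Value is % inhibition at 50 µM.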

B16-F10 = assay: Inhibition of lung metastasis formation after 3 weeks treatment with 50 mg/kg of compound in mice injected with 50000 B16F10 tumor cells into the tail vein; assay type: functional; details: Mus musculus, 504 h
Outline: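 Experimental metastasis in mice: 50 000 B16F10 melanoma cells injected into the tail vein. Compound given ip daily at 50 mg/kg for 3 weeks. Mice sacrificed at day 21, lungs fixed, and surface tumor foci counted. Value is % inhibition of lung metastasis formation.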

Sequence of Stromelysin-1 (P08254 whole entry): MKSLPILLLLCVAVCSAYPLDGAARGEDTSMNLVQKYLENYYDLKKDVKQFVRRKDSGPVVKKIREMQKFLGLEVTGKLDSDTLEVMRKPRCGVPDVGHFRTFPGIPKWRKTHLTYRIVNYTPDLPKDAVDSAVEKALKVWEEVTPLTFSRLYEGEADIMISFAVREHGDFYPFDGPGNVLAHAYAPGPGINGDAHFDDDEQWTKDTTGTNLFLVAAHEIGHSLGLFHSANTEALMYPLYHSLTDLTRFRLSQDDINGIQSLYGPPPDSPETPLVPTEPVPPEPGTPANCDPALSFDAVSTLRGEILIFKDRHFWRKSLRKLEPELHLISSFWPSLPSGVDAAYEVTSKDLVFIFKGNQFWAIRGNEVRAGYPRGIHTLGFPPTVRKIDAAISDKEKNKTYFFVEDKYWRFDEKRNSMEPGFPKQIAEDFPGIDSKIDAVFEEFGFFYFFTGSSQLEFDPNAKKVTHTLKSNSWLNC

Compound	IC50 (Stromelysin-1) [µM]	IC50 (Interstitial collagenase) [µM]	IC50 [1] [µM]	IC50 (Neutrophil collagenase) [µM]	inhibition (NIH3T3)	IC50 [2] [µM]	inhibition (Homo sapiens) [%]	inhibition in vivo at 50 mg/kg (B16-F10) [%]
CC(C)CCNC(=O)P(=O)(O)O.NC1CCCCC1	> 100	> 100	30	50	inactive	> 100		
CCC(CC)NC(=O)P(=O)(O)O	> 100	80	3	10		> 100		
O=C(N1CCCCC1)P(=O)(O)O	90	70	1	> 100	inactive	0.5		
CCC(C)NC(=O)P(=O)(O)O (configuration not stated)	80	40	3	> 100		> 100	20	
O=C(N1CCOCC1)P(=O)(O)O	1	50	> 100	30	inactive	> 100		
O=C(NC1CCC1)P(=O)(O)O [(CYCLOBUTYLAMINO)CARBONYLPHOSPHONIC ACID]	> 100	> 100	0.15	0.04		> 100		60
O=C(NC1CCCCCC1)P(=O)(O)O [(CYCLOHEPTYLAMINO)CARBONYLPHOSPHONIC ACID]	> 100	> 100	4	> 100		> 100	45	69
O=C(NC1CCCCC1)P(=O)(O)O [(CYCLOHEXYLAMINO)CARBONYLPHOSPHONIC ACID]	3	0.1		> 100		> 100	50	37
O=C(NC1CCCCCCC1)P(=O)(O)O [(CYCLOOCTYLAMINO)CARBONYLPHOSPHONIC ACID]	> 100	> 100	1	4		> 100	25	
O=C(NC1CCCC1)P(=O)(O)O [(CYCLOPENTYLAMINO)CARBONYLPHOSPHONIC ACID]	> 100	0.5		> 100		> 100	70	72
O=C(NC1CC1)P(=O)(O)O [(CYCLOPROPYLAMINO)CARBONYLPHOSPHONIC ACID]	> 100	> 100	0.5	0.2		> 100		
CCCCN(CCCC)C(=O)P(=O)(O)O [(DIBUTYLAMINO)CARBONYLPHOSPHONIC ACID]	30	70	50	90	inactive	> 100		
CCN(CC)C(=O)P(=O)(O)O [(DIETHYLAMINO)CARBONYLPHOSPHONIC ACID]	30	30	1	70	inactive	> 100		
CCNC(=O)P(=O)(O)O [(ETHYLAMINO)CARBONYLPHOSPHONIC ACID]	100	50	5	30		3		
CC(C)NC(=O)P(=O)(O)O [(ISOPROPYLAMINO)CARBONYLPHOSPHONIC ACID]	> 100	50	1	50		2	55	40
CNC(=O)P(=O)(O)O [(METHYLAMINO)CARBONYLPHOSPHONIC ACID]	90	> 100	0.02	20		> 100		55
CCCNC(=O)P(=O)(O)O [(PROPYLAMINO)CARBONYLPHOSPHONIC ACID]	50	20	0.3	> 100		20		
CC(C)CNC(=O)P(=O)(O)O.NC1CCCCC1 [CYCLOHEXANAMINIUM HYDROGEN (ISOBUTYLAMINO)CARBONYLPHOSPHONATE]	> 100	40	> 100	1	inactive	> 100		
O=C(NCC1CCCCC1)P(=O)(O)O [CYCLOHEXYLMETHYLCARBAMOYLPHOSPHONIC ACID]	1	30		80			53	69
CCOP(=O)(O)C(=O)NC1CCCCC1 [LITHIUM ETHYL (CYCLOHEXYLAMINO)CARBONYLPHOSPHONATE]	> 100	1.5	30	> 100		> 100		
O=C(NCCc1ccccc1)P(=O)(O)O [PHENETHYLCARBAMOYLPHOSPHONIC ACID]	90	80	20	> 100		> 100		
CCCCNC(=O)P(=O)(O)O [SODIUM HYDROGEN (BUTYLAMINO)CARBONYLPHOSPHONATE]	> 100	25	2	> 100		> 100	20	
